Measurements pooled from the literature.
Lines come from different studies, so protocols differ.
Cell line: PC-3
Observed: cell growth or viability

Structure (SMILES)	assay	setting	IC50
CC1=CC(=O)C(C(C)C)=CC1=O	SRB	48 h	12.8 µM
COc1cc(C(=O)c2nc(-c3cccc4cc[nH]c34)c[nH]2)cc(OC)c1OC	MTS	72 h	0.0316 µM
NS(=O)(=O)c1ccc(-n2nc(C(=O)NN=Cc3ccccc3O)cc2-c2ccccc2)cc1	fluorescence	48 h	18 µM
CC(=O)O[C@H]1C(=O)[C@@]2(C)[C@H]([C@H](OC(=O)c3ccccc3)[C@]3(O)C[C@H](OC(=O)[C@H](O)[C@@H](NC(=O)c4ccccc4)c4ccccc4)C(C)=C1C3(C)C)[C@]1(OC(C)=O)CO[C@@H]1C[C@@H]2O	MTS	72 h	0.0004 µM
O=P1(C2CCCCC2)CCCCC1	MTT	72 h	64.5 µM
COc1cc(C(=O)c2nc(-c3ccncc3)c[nH]2)cc(OC)c1OC	MTS	72 h	> 1 µM
COc1cccc2c1C(=O)c1c(O)c3c(c(O)c1C2=O)C[C@@](O)(C(=O)CO)C[C@@H]3O[C@H]1C[C@H](N)[C@H](O)[C@H](C)O1	MTT		4.81 µg/mL
O=c1[nH]cc(F)c(=O)[nH]1	MTT	72 h	> 360 µM
CC(=O)O[C@H]1[C@H](OC(C)=O)[C@@H](Nc2cc3cccnc3c3ncccc23)OC[C@@H]1OC(C)=O	MTT	48 h, dark	1.4 µM
CN(C)c1cccc2c(S(=O)(=O)NCCCCN=C=S)cccc12	MTT	24 h	16.8 µM
COc1cc(C=NNC(=O)c2cc(-c3ccccc3)n(-c3ccc(S(N)(=O)=O)cc3)n2)cc(OC)c1OC	fluorescence	48 h	33.4 µM
COc1cc(C(=O)c2nc(-c3cccc4[nH]ccc34)cs2)cc(OC)c1OC	MTS	72 h	0.0065 µM
O=P1(c2ccccc2)CCCCC1	MTT	72 h	> 100 µM
NS(=O)(=O)c1ccc(-n2nc(C(=O)NN=Cc3cccnc3)cc2-c2ccccc2)cc1	fluorescence	48 h	38.6 µM
COc1cc(C(=O)c2nc(-c3cccc4[nH]ccc34)c[nH]2)cc2c1OCO2	MTS	72 h	0.005 µM
NS(=O)(=O)c1ccc(-n2nc(C(=O)NN=Cc3ccc(O)cc3)cc2-c2ccccc2)cc1	fluorescence	48 h	17.2 µM
O=C1/C(=C/c2ccc3ccccc3c2O)NC(=S)N1c1ccccc1	MTT		6.04 µg/mL
NS(=O)(=O)c1ccc(-n2nc(-c3nnc(S)o3)cc2-c2ccccc2)cc1	fluorescence	48 h	51.2 µM
COc1cccc2c1C(=O)c1c(O)c3c(c(O)c1C2=O)C[C@@](O)(C(=O)CO)C[C@@H]3O[C@H]1C[C@H](N)[C@H](O)[C@H](C)O1	MTT	72 h	0.3 µM
